Values after ≈ are worked out from the molar mass of the structure shown.
What was measured:
[1] = tested on: Staphylococcus aureus; experiment: Antibacterial activity against methicillin-resistant Staphylococcus aureus USA300 by broth microdilution method
[2] = tested on: Escherichia coli; experiment: Bactericidal activity against Escherichia coli DH10beta harboring pHuLUC3 after 18 to 20 hrs by microdilution method; assay type: functional
In short: (§1)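 EUCAST broth microdilution in LB broth. Inoculum prepared by direct colony suspension from 20–24 h LB agar (E. coli DH10β) or 5% sheep blood BHI agar (MRSA USA300) growth. Final inoculum 2×10^4 CFU/mL, 18–20 h aerobic at 37 °C, growth read on a plate reader, at least duplicate.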

[3] = tested on: Staphylococcus aureus; experiment: Antibacterial activity against methicillin-resistant Staphylococcus aureus USA300 after 18 to 20 hrs by microdilution method; assay type: functional; in short: as §1
[4] = tested on: Escherichia coli; experiment: Antibacterial activity against Escherichia coli DH10beta harboring pHuLUC3 after 18 to 20 hrs by microdilution method; assay type: functional; in short: as §1
[5] = tested on: Saccharomyces cerevisiae; experiment: Antibacterial activity against Saccharomyces cerevisiae after 18 to 20 hrs by microdilution method
In short: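 Microdilution in YEP broth against wild-type yeast grown on YEP agar. Final inoculum 1×10^5 CFU/mL. Read after 18–20 h aerobic incubation at 30 °C on plate reader, at least one duplicate.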

[6] = tested on: Mycolicibacterium smegmatis; experiment: Antimycobacterial activity against Mycobacterium smegmatis MC2 155 after 94 to 98 hrs by microdilution method; assay type: functional; conditions: str. MC2 155
In short: (§2)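 Microdilution in TSB broth. Inoculum from colonies grown 96 h on TSA, final 1×10^5 CFU/mL, aerobic 94–98 h at 37 °C, growth read on a plate reader, at least duplicate.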

[7] = tested on: Staphylococcus aureus; experiment: Bactericidal activity against methicillin-resistant Staphylococcus aureus USA300 after 18 to 20 hrs by microdilution method; assay type: functional; in short: as §1
[8] = tested on: Mycolicibacterium smegmatis; experiment: Bactericidal activity against Mycobacterium smegmatis MC2 155 after 96 hrs by microdilution method; assay type: functional; conditions: str. MC2 155, 96 h; in short: as §2

| SMILES | MIC [1] [µg/mL] | MBC [2] [µg/mL] | MIC [3] [µg/mL] | MIC [4] [µg/mL] | MIC [5] [µg/mL] | MIC [6] [µg/mL] | MBC [7] [µg/mL] | MBC [8] [µg/mL] |
| --- | --- | --- | --- | --- | --- | --- | --- | --- |
| COc1c(N2CCNC(C)C2)c(F)cc2c(=O)c(C(=O)O)cn(C3CC3)c12 (stereo not given) [GATIFLOXACIN] | 0.5 to 4 (≈ 1.33 to 10.7 µM) | – | – | – | – | – | – | – |
| O=C(c1ccccc1F)N(/N=N/c1ccc([N+](=O)[O-])cc1Br)c1ccc([N+](=O)[O-])cc1Br | – | 128 (≈ 226 µM) | > 128 | 128 (≈ 226 µM) | > 128 | > 128 | – | – |
| C[C@H]1COc2c(N3CCN(C)CC3)c(F)cc3c(=O)c(C(=O)O)cn1c23.C[C@H]1COc2c(N3CCN(C)CC3)c(F)cc3c(=O)c(C(=O)O)cn1c23.O [LEVOFLOXACIN] | 0.25 to 32 | – | – | – | – | – | – | – |
| Ic1ccccc1/N=N/Nc1ccccc1I | – | – | > 128 | > 128 | > 128 | > 128 | – | – |
| Clc1ccc(Cl)c(/N=N/Nc2cc(Cl)ccc2Cl)c1 | – | – | > 128 | > 128 | > 128 | > 128 | – | – |
| O=C(c1cccc(F)c1)N(/N=N/c1ccc([N+](=O)[O-])cc1Cl)c1ccc([N+](=O)[O-])cc1Cl | – | 64 (≈ 134 µM) | 16 (≈ 33.5 µM) | 64 (≈ 134 µM) | > 128 | > 128 | 16 (≈ 33.5 µM) | – |
| O=C(c1cccnc1)N(/N=N/c1ccc([N+](=O)[O-])cc1F)c1ccc([N+](=O)[O-])cc1F | – | > 128 | 64 (≈ 149 µM) | 128 (≈ 299 µM) | > 128 | > 128 | 64 (≈ 149 µM) | – |
| O=C(c1cccc(C(F)(F)F)c1)N(/N=N/c1ccc([N+](=O)[O-])cc1Cl)c1ccc([N+](=O)[O-])cc1Cl | – | 64 (≈ 121 µM) | 8 (≈ 15.1 µM) | 32 (≈ 60.6 µM) | > 128 | 32 (≈ 60.6 µM) | 8 (≈ 15.1 µM) | > 128 |
| NC[C@H]1O[C@H](O[C@H]2[C@H](O)[C@@H](O[C@H]3O[C@H](CO)[C@@H](O)[C@H](N)[C@H]3O)[C@H](N)C[C@@H]2N)[C@H](O)[C@@H](O)[C@@H]1O [KANAMYCIN] | > 64 | – | – | – | – | – | – | – |
| O=C(CCl)N(/N=N/c1ccc(Cl)cc1C(F)(F)F)c1ccc(Cl)cc1C(F)(F)F | – | – | > 128 | – | > 128 | – | > 128 | – |
| O=C(CCl)N(/N=N/c1ccc([N+](=O)[O-])cc1Br)c1ccc([N+](=O)[O-])cc1Br | – | 128 (≈ 245 µM) | > 128 | 64 (≈ 123 µM) | > 128 | > 128 | – | – |
| O=C(c1ccncc1)N(/N=N/c1ccc([N+](=O)[O-])cc1F)c1ccc([N+](=O)[O-])cc1F | – | – | 32 (≈ 74.7 µM) | > 128 | > 128 | > 128 | 32 (≈ 74.7 µM) | – |
| CC(=O)N(/N=N/c1ccc([N+](=O)[O-])cc1Cl)c1ccc([N+](=O)[O-])cc1Cl | – | > 128 | 4 (≈ 10 µM) | 64 (≈ 161 µM) | > 128 | 16 (≈ 40.2 µM) | 4 (≈ 10 µM) | > 128 |
| O=C(c1ccc(C(F)(F)F)cc1)N(/N=N/c1ccc([N+](=O)[O-])cc1Cl)c1ccc([N+](=O)[O-])cc1Cl | – | 128 (≈ 242 µM) | 8 (≈ 15.1 µM) | 64 (≈ 121 µM) | > 128 | 16 (≈ 30.3 µM) | 8 (≈ 15.1 µM) | > 128 |
| CC(=O)NC[C@H]1CN(c2ccc(N3CCOCC3)c(F)c2)C(=O)O1 [LINEZOLID] | 2 to 4 (≈ 5.93 to 11.9 µM) | – | – | – | – | – | – | – |
| O=C(c1cccnc1)N(/N=N/c1ccc([N+](=O)[O-])cc1Cl)c1ccc([N+](=O)[O-])cc1Cl | – | 32 (≈ 69.4 µM) | 32 (≈ 69.4 µM) | 32 (≈ 69.4 µM) | > 128 | 64 (≈ 139 µM) | 32 (≈ 69.4 µM) | 128 (≈ 278 µM) |
| FC(F)(F)c1ccc(/N=N/Nc2ccc(C(F)(F)F)cc2C(F)(F)F)c(C(F)(F)F)c1 | – | – | > 128 | – | > 128 | – | – | – |
| O=C(c1ccc(F)cc1)N(/N=N/c1ccc([N+](=O)[O-])cc1Br)c1ccc([N+](=O)[O-])cc1Br | – | 64 (≈ 113 µM) | > 128 | 64 (≈ 113 µM) | > 128 | > 128 | – | – |
| CCC[C@@H]1C[C@@H](C(=O)N[C@@H]([C@H]2O[C@H](SC)[C@H](O)[C@@H](O)[C@H]2O)[C@H](C)Cl)N(C)C1 [CLINDAMYCIN] | 0.125 to 64 (≈ 0.294 to 151 µM) | – | – | – | – | – | – | – |
| O=C(c1ccncc1)N(/N=N/c1ccc([N+](=O)[O-])cc1Cl)c1ccc([N+](=O)[O-])cc1Cl | – | 16 (≈ 34.7 µM) | 16 (≈ 34.7 µM) | 16 (≈ 34.7 µM) | > 128 | 128 (≈ 278 µM) | 16 (≈ 34.7 µM) | > 128 |
